Results pooled from the literature.
Lines come from different studies, so protocols differ.
Target: Ribosomal protein S6 kinase beta-1 (RPS6KB1, Homo sapiens, UniProt P23443)

C[C@H](c1cccc(C#N)c1)n1cc(Cl)cc(C(N)=O)c1=N
remaining binding (cell-free assay; competition with immobilised ligand; 1 µM): 100%

CN(C)C1CCN(CC#Cc2nn(C3CCCC3)c3nc(NCc4ccccc4)ncc23)C1 (stereo not shown)
inhibition (enzyme activity; inhibitor; FRET; 10 µM): 10%

CCN(CC)CCNC(=O)c1c(C)[nH]c(/C=C2\C(=O)Nc3ccc(F)cc32)c1C
inhibition (enzyme activity; inhibitor; 10 µM): 90%

N#Cc1ccc(Nc2ccc3[nH]c(=O)[nH]c3c2)c(Cl)c1
remaining binding (cell-free assay; competition with immobilised ligand; 1 µM): 100%

Nc1ncnc2occ(-c3ccc(NC(=O)Nc4cc(C(F)(F)F)ccc4F)cc3)c12
remaining signal (cell-free assay; inhibitor; 20 µM): 0.1%

CCOCCn1cc(C(=O)Nc2ccc(-n3nc(-c4cccnc4)cc3C(F)(F)F)cn2)ccc1=O
remaining binding (cell-free assay; competition with immobilised ligand; 1 µM): 97%

N#CCCc1ccc2c(c1)-c1[nH]c3ccc([N+](=O)[O-])cc3c1CC(=O)N2
remaining signal (cell-free assay; 0.5 µM): 98%

Cc1cc(NC(=O)c2cccc3cc(-c4cccc5[nH]nc(N)c45)ccc23)ccc1F
activity vs control (enzyme activity; inhibitor; 0.1 µM): 110%

COc1cc(/C=C/C(=O)CC(=O)/C=C/c2ccc(O)c(OC)c2)ccc1O
activity vs control (enzyme activity; inhibitor; 1 µM): 46%

Oc1cccc(-c2nc(N3CCOCC3)c3oc4ncccc4c3n2)c1
remaining signal (cell-free assay; 0.5 µM): 106%

Cn1cncc1C1=CN(c2ncnc3[nH]cnc23)CCS1
inhibition (enzyme activity; inhibitor; radiometric; 2 µM): 87.3%

Cc1ccc(C(=O)NCc2ccsc2)cc1C#Cc1cn(C(C)C)c2ncnc(N)c12
activity vs control (enzyme activity; inhibitor; 1 µM): 92%

Cc1ccc(NC(=O)c2ccc(C)c(C(F)(F)F)c2)cc1C#Cc1nn(C2CCC(O)CC2)c2ncnc(N)c12 (stereo not shown)
remaining signal (cell-free assay; 10 µM): 33%

CN([C@@H]1CCc2c(CC(=O)O)c3ccccc3n2C1)S(=O)(=O)c1ccc(F)cc1
remaining binding (cell-free assay; competition with immobilised ligand; 1 µM): 100%

C=CC(=O)Nc1cc(Nc2nccc(Nc3cc(Cl)c(F)cc3C(C)(C)O)n2)c(OC)cc1N1CC[C@@H](N(C)C)C1
inhibition (enzyme activity; inhibitor; 1 µM): -3%

CC(=O)c1c(NS(C)(=O)=O)c2cc(-c3ccc(Cl)cc3)c(-c3ccc(Cl)cc3Cl)nc2n(C)c1=O
remaining binding (cell-free assay; competition with immobilised ligand; 1 µM): 95%

COc1cc2ncnc(Nc3ccc(Oc4ccccc4)c(C)c3C)c2cc1OC
inhibition (enzyme activity; inhibitor; 1 µM): -3%

COc1ccc(COc2ccc(Cc3cnc(N)nc3N)cc2OC)cc1
remaining signal (cell-free assay; 0.5 µM): 89.5%

COc1cc(-c2cn(C3CCc4c(F)cccc4N(CC(F)(F)F)C3=O)nn2)ccc1-n1cnc(C)c1 (stereo not shown)
remaining binding (cell-free assay; competition with immobilised ligand; 1 µM): 100%
